Laboratory results reported in ChEMBL document CHEMBL2401666, “Structure-based design of novel HCV NS5B thumb pocket 2 allosteric inhibitors with submicromolar gt1 replicon potency: discovery of a quinazolinone chemotype” (Bioorg Med Chem Lett, 2013).

Key:
[1] = Lipophilicity, log D of the compound at pH 7.4; type: physicochemical; conditions: buffer
[2] = Half life in rat liver microsomes at 2 uM; type: ADME, Microsome
[3] = Permeability across apical to basolateral side in human Caco2 cells at 10 uM; type: ADME, cell-based; conditions: Caco-2, read-out: permeability
In short: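 Caco-2 monolayer, apical-to-basolateral transport at 10 µM across a pH 6.8–7.4 gradient; apparent permeability in cm/s ×10^-6.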

[4] = Half life in human liver microsomes at 2 uM; type: ADME, Microsome

Compound	logD [1]	half-life at 2 µM [2]	Papp A→B at 10 µM [3]	half-life at 2 µM [4]
O=c1ncn(Cc2ccc(F)cc2F)c2cc(F)c(Oc3ncccc3C(F)(F)F)cc12	3.9			
O=c1ncn(Cc2c(F)cc(F)cc2F)c2ccc(Oc3cccnc3C(F)(F)F)cc12	2.9	22 min	11 ×10⁻⁶ cm/s	> 300 min
O=c1ncn(Cc2ccc(F)cc2F)c2ccc(Oc3ccncc3C(F)(F)F)cc12	3			
CC(C)N(c1ccc(Oc2ncccc2C(F)(F)F)cc1C(=O)O)C(=O)[C@H]1CC[C@H](C)CC1		60 min	19 ×10⁻⁶ cm/s	69 min
O=c1nc[nH]c2ccc(Oc3ncccc3C(F)(F)F)cc12	2.5			
COc1ccc2c(c1)c(=O)ncn2Cc1ccc(F)cc1F	1.8			
O=c1ncn(Cc2c(F)cc(F)cc2F)c2ccc(Oc3ncccc3C(F)(F)F)cc12	3.3	38 min	12 ×10⁻⁶ cm/s	123 min
O=c1ncn(Cc2c(F)cc(F)cc2F)c2ccc(Oc3cnccc3C(F)(F)F)cc12	3			
O=c1ncn(Cc2ccc(F)cc2F)c2ccc(Oc3ncccc3C(F)(F)F)cc12		31 min	13 ×10⁻⁶ cm/s	110 min

Now from value to compound:

logD [1]	half-life at 2 µM [2]	Papp A→B at 10 µM [3]	half-life at 2 µM [4]	Compound
3.2				O=c1ncn(Cc2c(F)cc(F)cc2F)c2ccc(Oc3ccccc3)cc12
3.7				Cc1ccc(Cn2cnc(=O)c3cc(Oc4ncccc4C(F)(F)F)ccc32)cc1
3.8	15 min	8.4 ×10⁻⁶ cm/s	45 min	Cc1ccc(Cn2cnc(=O)c3cc(Oc4ncccc4C(F)(F)F)ccc32)c(F)c1
3.5	26 min	11 ×10⁻⁶ cm/s	80 min	COc1ccnc(Oc2ccc3c(c2)c(=O)ncn3Cc2ccc(F)cc2F)c1C(F)(F)F
	60 min	7.1 ×10⁻⁶ cm/s	93 min	O=c1ncn(Cc2ccc(Br)cc2F)c2ccc(Oc3ncccc3C(F)(F)F)cc12
3.3				O=c1ncn(CC2CCCC2)c2ccc(Oc3ncccc3C(F)(F)F)cc12
3.3	15 min	7.9 ×10⁻⁶ cm/s	84 min	COc1ccnc(Oc2ccc3c(c2)c(=O)ncn3Cc2c(F)cc(F)cc2F)c1C(F)(F)F
4.2				O=c1ncn(Cc2c(F)cc(F)cc2F)c2ccc(Oc3ccccc3C(F)(F)F)cc12
	92 min	17 ×10⁻⁶ cm/s	119 min	CC(C)N(c1ccc(Oc2ccccc2C(F)(F)F)cc1C(=O)O)C(=O)[C@H]1CC[C@H](C)CC1
